Sampled rows, rich in hits. Any-hit rate of the full collection: about 1.5%.
APJ agonist – agonists of human APJ apelin receptor. AID 2520. P35414. CHO-K1 APJ PathHunter beta-arrestin, luminescence; 0% DMSO wells, 100% apelin. activation, % at 20 µM. actives 0.11% (n = 330,000);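 active means activation more than six SD over the plate average, tested at 20 µM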;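 further: 0% = DMSO alone and 100% = apelin-13 at 10 nM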
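Assay system – PathHunter CHO-K1 APJ (AGTRL-1) beta-arrestin reporter cells · Compound – one dose, 20 µM compound, 1% DMSO · Timing – compound 90 min 25 °C, reagent 1 h · Measured by – luminescence from split beta-galactosidase complementation, Galacton Star/Emerald II substrate · Measure – beta-arrestin recruitment to APJ as agonist activity, luminescent signal · Benchmarks – DMSO vs Apelin-13 10 nM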
CCR6 antag – antagonists of human CCR6 receptor. P51684. CHO-K1 CCR6 PathHunter beta-arrestin, luminescence, CCL20-stimulated. inhibition, % at 20 µM. actives 0.49% (n = 340,000). AID 493098;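 active means compounds whose inhibition of the agonist-driven luminescence signal at 20 µM reaches about 50%, limit read from the data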;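 further: cells stimulated with CCL20 at 14 nM final; plate controls were DMSO with CCL20 for no effect and DMSO without agonist for full effect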
CXCR6 inh – blocks human CXCR6 beta-arrestin recruitment. inhibition, % at 20 µM. actives 0.36% (n = 360,000). CHO-K1 PathHunter CXCR6 beta-arrestin, luminescence; in the data active means inhibition above about 34%, passing the limit was not always enough;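 further: antagonist mode with CXCL16 agonist at 10 nM final; 0% = 10 nM CXCL16 with DMSO and 100% = unstimulated wells without agonist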
Target sequence (O00574 whole entry, looked up): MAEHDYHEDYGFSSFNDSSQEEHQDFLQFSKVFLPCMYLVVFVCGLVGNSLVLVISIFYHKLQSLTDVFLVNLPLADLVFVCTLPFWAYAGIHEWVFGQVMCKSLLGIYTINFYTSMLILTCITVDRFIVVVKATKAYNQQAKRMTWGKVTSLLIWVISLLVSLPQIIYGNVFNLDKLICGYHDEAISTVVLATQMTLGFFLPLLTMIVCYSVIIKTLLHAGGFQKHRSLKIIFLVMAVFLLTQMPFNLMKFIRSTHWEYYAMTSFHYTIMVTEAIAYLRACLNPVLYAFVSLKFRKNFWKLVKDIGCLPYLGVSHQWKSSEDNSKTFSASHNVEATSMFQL
EBI2 antag – blocks human EBI2 receptor beta-arrestin signaling; P32249; EBI2 beta-arrestin recruitment, luminescence, 7a,25-OHC stimulated; inhibition, % at 5 µM; actives 0.81% (n = 360,000); in the data active means inhibition above about 38%;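 further: enzyme fragment complementation signal reports receptor beta-arrestin coupling in cells; 0% = agonist plus DMSO wells and 100% = wells without agonist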
APJ antagonist – antagonists of human APJ apelin receptor; CHO-K1 APJ beta-arrestin complementation, luminescence; actives 0.32% (n = 330,000); AID 2521; inhibition, % at 20 µM;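 active means inhibition above about 40% at 20 µM, limit read from the data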;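 further: cells challenged with 10 nM apelin-13 agonist together with compound; plate controls were apelin-13 plus DMSO wells for no effect and DMSO wells lacking apelin-13 for full effect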
Numbers without * were called inactive; · = no result shown.

SMILES | APJ agonist | CCR6 antag | CXCR6 inh | EBI2 antag | APJ antagonist
O=C(C1=C[C@H](c2csc3ccccc23)C[C@H](OCc2ccc(CO)cc2)O1)N1CCN(Cc2ccccc2)CC1 | 4 | 14 | 12 | 33 | -23
O=C1C(Br)=C(c2ccccc2)C(c2ccccc2)=C1c1ccccc1 | · | 68* | 21 | 49* | ·
Cc1nc2ccc(NC(=O)c3ccc(Cl)c([N+](=O)[O-])c3)cc2s1 | -2 | 3 | 1 | 5 | -15
CN(C)CC1CCC/C(=C\c2ccc(OC(=O)/C=C/c3ccccc3)cc2)C1=O (stereo not drawn) | · | 62* | 34 | 4 | ·
C=C1C(=O)OC2CC1C(O)CC(C)=CCCC(C)=CC(O)CC2C (stereo not drawn) | · | 12 | 7 | 0 | ·
COc1cc(C=C2C(=O)c3ccccc3C2=O)ccc1O | -8 | 26 | 17 | 5 | 61*
N#CC(C#N)=c1ccc2c(c1)NC1(CCCCC1)N=2 | -6 | 54* | 27 | 6 | 28
CC(C)=C[C@H]1C[C@H](C)[C@H]2CC[C@H](C)c3c(O[C@@H]4O[C@@H](C)[C@@H](O)[C@@H](O)[C@@H]4O)c(O)c(C)c1c32 | · | · | -8 | 14 | ·
COc1ccc(NC(=O)c2cc(S(=O)(=O)Nc3ccc(OC)cc3)cs2)cc1 | 2 | 19 | -20 | 27 | -22
COc1ccc(/C=N/NC(=S)NC2CCS(=O)(=O)C2)cc1OC (stereo not drawn) | 0 | 0 | -3 | -2 | -1
CCC(C)Nc1nc(Cl)nc(N(C#N)CN2C(=O)c3ccccc3S2(=O)=O)n1 (stereo not drawn) | -2 | -2 | 22 | 10 | 1
O=C(O)c1cccc(N/N=C(\N=Nc2ccccc2)c2ccccc2)c1 | -13 | 45 | 28 | -2 | 38
Cc1ccc(C(=O)COC(=O)CNC(=O)CN2C(=O)c3ccccc3C2=O)cc1 | -3 | -1 | -4 | -1 | -6
COc1ccc(S(=O)(=O)N2CCOCC2)cc1NC(=O)C1CCCN1C(=O)c1cccs1 (stereo not drawn) | -2 | 7 | 1 | -11 | -11
Cc1ccc(C(=O)C2CCN(C(=S)NCC3CCCO3)CC2)cc1 (stereo not drawn) | -2 | 5 | 1 | 16 | 11
COc1ccccc1N1CCN(C(=O)c2cccc(C(=O)N3CCN(c4ccccc4OC)CC3)c2)CC1 | 5 | -2 | 13 | 0 | -22
O=C(Nc1nnc(C2CC2)s1)c1cc([N+](=O)[O-])ccc1N1CCCCC1 | -3 | 72* | 20 | 12 | 16
COc1ccc(C(=O)Nc2nc3ccccc3s2)c(OC)c1 | -2 | 5 | 3 | 50* | 6
COc1ccc(CCN2C(=S)N(c3ccc(Cl)cc3)C(=O)C2CC(N)=O)cc1OC (stereo not drawn) | -3 | -4 | -2 | 8 | -4
CCOc1ccc(NC(=O)CSc2nnc(-c3ccco3)n2C)cc1 | -1 | -15 | -5 | -1 | 3
CC(=O)CC1OC(=O)C(Br)=C1NCc1ccccc1 (stereo not drawn) | -5 | 61* | 32 | 11 | 40
O=C(N/N=C/c1cc([N+](=O)[O-])cc([N+](=O)[O-])c1O)C(O)(c1ccccc1)c1ccccc1 | -5 | 32 | 39* | 7 | 24
Oc1ccccc1-c1nnc(COc2ccc(Cl)cc2Cl)o1 | -3 | 14 | 20 | 1 | 0
COc1cccc(NC(=S)Nc2ccc(Br)cc2Cl)c1 | -1 | 1 | 4 | 1 | -3
CC(=O)c1ccc(N=Nc2c(C)[nH]n(-c3ccccc3)c2=O)cc1 | -6 | 49 | 40* | -6 | 36
SMILES | APJ agonist | CCR6 antag | CXCR6 inh | EBI2 antag | APJ antagonist
CCOC(=O)c1c(NC(=O)CN2CCCc3ccccc32)sc(C(C)=O)c1C | -3 | -29 | -14 | -2 | -5
COC(=O)c1ccc(NC(=O)Cn2nnc3ccccc32)cc1 | 5 | -11 | -1 | 1 | -3
Cc1nc(NC(=O)CSc2nnnn2Cc2ccccc2)sc1C | -1 | 86* | -11 | 4 | -4
COc1ccc(CSc2nc(C)cc(C)c2C#N)cc1 | -2 | 19 | 4 | 8 | 3
O=S(=O)(Nc1cccc2ncccc12)c1cccs1 | -14 | 88* | 79* | 60* | 88*
O=C1C(Cl)=C(N2CCN(c3ccccc3[N+](=O)[O-])CC2)C(=O)c2ccccc21 | · | · | 42* | 30 | ·
CC1=C(C(=O)OCc2ccccc2)C(c2ccccc2)NC(=O)N1 (stereo not drawn) | -1 | 10 | -4 | -5 | 9
O=C(COc1ccc(Cl)cc1Cl)OCC(=O)c1ccc[nH]1 | 0 | 3 | 4 | -3 | 9
Cc1cccc(NC(=O)Oc2ccc(Cl)c3cccnc23)c1 | · | · | 46* | 11 | ·
CCN(CC)c1c([N+](=O)[O-])c(=O)n(C)c2ccccc12 | -1 | 16 | -6 | 0 | 8
O=[N+]([O-])c1ccc(NNC(=S)Nc2ccc(F)cc2)cc1 | 0 | 68* | 25 | 3 | 22
CC(C)N1C(=O)C(Cc2nc3ccccc3c(=O)n2-c2ccccc2)c2ccccc21 (stereo not drawn) | -3 | 21 | 4 | 12 | 19
COC(=O)N/N=C/c1cc(N=Nc2ccccc2Cl)ccc1O | -5 | 58* | 32 | 1 | 11
Cn1ccc2c(-c3ccc4[nH]ccc4c3)cc3c(c21)C1CCC3O1 (stereo not drawn) | · | · | -10 | 20 | ·
COc1cc2c(cc1C1NC(=S)NC(C)=C1C(N)=O)CCCC2 (stereo not drawn) | -2 | 4 | -4 | -18 | -5
CN1C(=O)C(N=Nc2ccc([N+](=O)[O-])cc2)SC1=S (stereo not drawn) | · | 86* | 45* | -7 | ·
Cn1c(N/N=C/c2ccccc2)nc2sc3c(c2c1=O)CCC3 | -3 | 4 | 14 | 5 | 16
Cc1[nH][nH]c(=O)c1C(c1c(C)[nH][nH]c1=O)c1cn(Cc2ccc(F)cc2)c2ccccc12 | · | 79* | 62* | 20 | ·
O=C(NCc1ccncc1)C1CCN(S(=O)(=O)c2ccc(F)cc2)CC1 | -2 | 9 | 2 | -3 | 4
Oc1ccc(CN2CCN(c3ccccc3)CC2)c2cccnc12 | -3 | -1 | 8 | 60* | -19
CC(C)c1cc(C(=O)N2CCN(C(c3ccccc3)c3ccccc3)CC2)no1 | -2 | 10 | 22 | 20 | -3
CCN(CC)c1ccc(/C=C(\C#N)C(=O)c2ccc(Br)cc2)cc1 | · | 32 | 30 | 45* | ·
C[C@@H](NC(=O)/C(C#N)=C/c1ccc(O)c(O)c1)c1ccccc1 | -3 | 40 | 16 | 7 | 16
CC(C)(C)C1CCC(=NNC(=S)NCc2ccccc2)CC1 (stereo not drawn) | 0 | 52* | 11 | 14 | 2
Cc1nnc(SCc2nnc(-c3cccs3)o2)n1Cc1ccccc1 | -1 | 2 | 10 | -11 | -5
O=C(/C=C/c1cc(Br)ccc1O)c1ccco1 | -2 | 64* | 30 | 2 | 17
CC(C)C(OC(=O)c1oc2ccccc2c1CSC1CCCCC1)C(=O)NC(N)=O (stereo not drawn) | -4 | · | · | · | -7
Nc1ccccc1Sc1nc2ccccc2[nH]1 | 2 | -7 | -13 | 64* | -5

Screens (PubChem)
